Assay outcomes: PubChem BioAssay, several laboratories
In the library only some 3.6% were active in any assay of this set; here they are far more common.
SENP1 FRET inh: blocks the human SENP1 SUMO protease catalytic domain; Q9P0U3; recombinant SENP1 catalytic domain, CyPet-SUMO1-YPet FRET cleavage; inhibition, % at 10 µM; 0.21% of 360,000 active; AID 624204;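 active = inhibition at least 30% at 10 µM, raw YFP signal under a set limit, fluorescence ratio 0.5 to 1.5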
Target sequence (Q9P0U3 419-644 limits assumed): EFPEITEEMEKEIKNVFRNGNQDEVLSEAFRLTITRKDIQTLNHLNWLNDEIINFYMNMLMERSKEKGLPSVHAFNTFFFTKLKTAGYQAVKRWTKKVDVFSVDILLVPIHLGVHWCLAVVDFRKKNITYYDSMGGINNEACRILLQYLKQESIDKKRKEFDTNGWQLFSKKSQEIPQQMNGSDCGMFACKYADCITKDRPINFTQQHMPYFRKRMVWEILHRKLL
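system = hSENP1 catalytic domain, recombinant | reagent = SFCypet-SUMO1-SFYpet substrate at 25 nM | doses = one dose per compound, 10 µM, 0.5% DMSO | incubation = enzyme reaction for 50 min at room temperature, dark | measured by = FRET, CFP and YFP emission | controls = no-enzyme low, enzyme-DMSO high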
UCH37 DUB inh: blocks the human deubiquitinase UCH37; Q9Y5K5; purified proteasome/UCH37, Ub-AMC cleavage fluorescence; inhibition, % (no concentration beside the values); 0.33% of 330,000 active;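 active = mean inhibition over replicate wells above about 20%, limit read from the data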
Target sequence (Q9Y5K5 whole entry, looked up): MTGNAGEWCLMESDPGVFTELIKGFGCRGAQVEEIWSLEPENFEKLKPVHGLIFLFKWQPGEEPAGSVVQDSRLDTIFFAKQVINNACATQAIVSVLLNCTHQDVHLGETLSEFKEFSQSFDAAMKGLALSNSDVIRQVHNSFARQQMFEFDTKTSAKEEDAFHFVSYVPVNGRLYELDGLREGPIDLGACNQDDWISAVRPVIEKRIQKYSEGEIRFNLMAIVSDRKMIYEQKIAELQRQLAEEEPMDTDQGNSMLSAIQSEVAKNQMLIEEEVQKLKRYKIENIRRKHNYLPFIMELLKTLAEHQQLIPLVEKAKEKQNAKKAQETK
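Material: human UCH37 enzyme supplied as purified proteasome complex. Measure: % inhibition of Ub-AMC cleavage fluorescence. Medium: pH 7.4 Tris-HCl (50 mM) with ovalbumin, ATP-MgCl2, DTT. Times: 30 min preincubation with enzyme, 25 min cleavage at room temperature. Detection: AMC fluorescence intensity at 355/460 nm.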
ATG4B inh: inhibitors of human ATG4B cysteine protease; Q9Y4P1; ATG4B cleavage of LC3-PLA2, NBD-HPC fluorescence, 1 h; inhibition, % at 8.33 µM; 0.51% of 340,000 active; AID 504462; in the data active = inhibition above about 40%
NadD inh: NadD (S. aureus) enzyme inhibition; purified NadD enzyme, colorimetric absorbance read-out; inhibition, % at 20 µM; 0.78% of 360,000 active; in the data active = inhibition above about 26%
GRIN3A LBD mod: modulators (binders) of human NR3A ligand-binding domain; NR3A LBD differential scanning fluorimetry, Tm shift; 0% = protein alone, 100% = glycine-bound protein; Tm shift relative to glycine control, % at 25 µM; 2.5% of 340,000 active; AID 1259313;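 active = melting temperature shift of at least 10% of the positive control shift, at one fixed dose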
ATG4B conf: confirmation of human ATG4B inhibitors | shares compounds with ATG4B inh | ATG4B protease fluorescent substrate cleavage assay | inhibition, % at 8.33 µM | 92% of 320 active | AID 504757; in the data active = inhibition above about 39%
PLA2 ctr: counter-screen for ATG4B inhibitors: human phospholipase A2; purified PLA2, NBD-C6-HPC fluorescence, 45 min; shares compounds with ATG4B inh; AID 588402; 66% of 1,600 active; inhibition, % at 8.33 µM; in the data active = inhibition above about 50%
Numbers stand for hits.

Results for CCCC(=NNC(=O)C1CC1)c1ccccc1 ?
UCH37 DUB inh: inactive

How did C=Cc1ccc(COC(=O)c2cn(CC)c3nc(C)ccc3c2=O)cc1 do in these assays?
SENP1 FRET inh: inactive; UCH37 DUB inh: inactive; ATG4B inh: 40; NadD inh: inactive; GRIN3A LBD mod: inactive; PLA2 ctr: inactive

Results for Fc1ccc2c(c1)C(c1ccc(N3CCOCC3)cc1)=NNC(c1cccs1)=N2 ?
SENP1 FRET inh: 42.3; UCH37 DUB inh: inactive; ATG4B inh: 65.1; NadD inh: inactive; GRIN3A LBD mod: inactive; PLA2 ctr: 70.4

Results for CCn1cc(C(=O)Nc2ccc(NC(=O)c3ccco3)cc2)c(=O)c2ccc(C)nc21 ?
SENP1 FRET inh: inactive; UCH37 DUB inh: inactive; ATG4B inh: inactive; NadD inh: inactive; GRIN3A LBD mod: inactive

How did CC(C)C[C@H](NC(=O)OC(C)(C)C)C(=O)N/N=C/C1=Cc2ccccc2OC1C (some centres not stated) do in these assays?
SENP1 FRET inh: inactive; ATG4B inh: 42.4; NadD inh: inactive; GRIN3A LBD mod: inactive; ATG4B conf: 69.1; PLA2 ctr: inactive

How did CC(=O)Nc1nc(-c2ccc([N+](=O)[O-])cc2)cs1 do in these assays?
SENP1 FRET inh: inactive; UCH37 DUB inh: inactive; ATG4B inh: inactive; NadD inh: inactive; GRIN3A LBD mod: inactive

Results for CCn1cc(C(=O)NCc2cccc(C(F)(F)F)c2)c(=O)c2ccc(C)nc21 ?
SENP1 FRET inh: inactive; UCH37 DUB inh: inactive; ATG4B inh: 53; NadD inh: inactive; GRIN3A LBD mod: inactive; PLA2 ctr: inactive

Results for COc1ccc(C(=O)Nc2ccc(S(=O)(=O)N3CCN(C)CC3)cc2)cc1[N+](=O)[O-] ?
SENP1 FRET inh: inactive; UCH37 DUB inh: inactive; ATG4B inh: inactive; NadD inh: inactive; GRIN3A LBD mod: inactive

Results for CC1=CN2C(=N)/C(=C/c3ccc(Sc4ccc(C)cc4)o3)C(=O)N=C2S1 ?
SENP1 FRET inh: inactive; UCH37 DUB inh: inactive; ATG4B inh: 42.5; NadD inh: inactive; GRIN3A LBD mod: inactive; PLA2 ctr: 55.7

Results for Cc1onc(-c2ccccc2Cl)c1C(=O)NC(=S)NCC(=O)c1ccccc1 ?
SENP1 FRET inh: inactive; UCH37 DUB inh: inactive; ATG4B inh: 44.8; NadD inh: inactive; GRIN3A LBD mod: inactive; PLA2 ctr: inactive

What do the screens show for `CCC(CC)C1=NN2C(=N)/C(=C\c3cc(C)n(-c4cccc(C)c4)c3C)C(=O)N=C2S1`?
SENP1 FRET inh: inactive; UCH37 DUB inh: inactive; ATG4B inh: 58.9; NadD inh: 41.3; GRIN3A LBD mod: inactive; ATG4B conf: 47.8; PLA2 ctr: inactive

Results for NC(=O)C1CCN(C(=S)c2ccc(-c3ccc(Br)cc3)o2)CC1 ?
SENP1 FRET inh: inactive; UCH37 DUB inh: inactive; ATG4B inh: 51; NadD inh: inactive; GRIN3A LBD mod: inactive; PLA2 ctr: inactive

What do the screens show for `COc1cc(C=NNc2nc(=O)[nH]nc2C)cc(OC)c1O`?
UCH37 DUB inh: inactive

Results for COc1cc(/C=C2\SC(=S)N(CC(=O)Nc3ccccn3)C2=O)cc(OC)c1OC ?
SENP1 FRET inh: inactive; UCH37 DUB inh: inactive; ATG4B inh: inactive; NadD inh: inactive; GRIN3A LBD mod: inactive

What do the screens show for `CCCOc1ccc2ccccc2c1/C=C1\SC(=O)NC1=O`?
SENP1 FRET inh: inactive; UCH37 DUB inh: inactive; NadD inh: inactive; GRIN3A LBD mod: inactive; PLA2 ctr: inactive

What do the screens show for `Cc1c(Cl)c([N+](=O)[O-])nn1Cc1ccc(C(=O)N/N=C\c2cccc(Br)c2)o1`?
SENP1 FRET inh: inactive; ATG4B inh: 58.4; NadD inh: inactive; GRIN3A LBD mod: inactive; PLA2 ctr: 68.2

Results for Cc1ccccc1Oc1cc(NC(=O)CCCn2nc(C)c([N+](=O)[O-])c2C)cc([N+](=O)[O-])c1 ?
SENP1 FRET inh: inactive; UCH37 DUB inh: inactive; ATG4B inh: 66; NadD inh: inactive; GRIN3A LBD mod: inactive; PLA2 ctr: 63

What do the screens show for `COC(=O)c1ccc(C(=O)N2CCCC(Nc3ccc(C(C)C)cc3)C2)cc1` (configuration not stated)?
SENP1 FRET inh: inactive; UCH37 DUB inh: inactive; ATG4B inh: 81; NadD inh: inactive; GRIN3A LBD mod: inactive; PLA2 ctr: 82

What do the screens show for `O=C(CNC(=O)/C(=C\c1ccccc1)NC(=O)c1ccc(Br)cc1)OCc1ccccc1`?
SENP1 FRET inh: inactive; UCH37 DUB inh: inactive; ATG4B inh: inactive; NadD inh: inactive; GRIN3A LBD mod: inactive

Results for Cc1cccc(N2CCN(C(=O)C3CCN(c4ncnc5c4nc4n5CCCCC4)CC3)CC2)c1C ?
SENP1 FRET inh: inactive; UCH37 DUB inh: inactive; ATG4B inh: 63; NadD inh: inactive; GRIN3A LBD mod: inactive; PLA2 ctr: 78

What do the screens show for `Nc1nonc1-n1nnc(C(=O)NN=Cc2cccnc2)c1CSC1=NCCS1`?
UCH37 DUB inh: inactive

Results for Cc1cc(C(F)(F)F)nc(SCCN2CCOCC2)c1C#N ?
SENP1 FRET inh: inactive; UCH37 DUB inh: inactive; ATG4B inh: inactive; NadD inh: inactive; GRIN3A LBD mod: inactive

What do the screens show for `Cc1ccc(S(=O)(=O)Nc2ccccc2/C=N/c2nc3ccccc3n2C(C)C)cc1`?
SENP1 FRET inh: inactive; ATG4B inh: 55; NadD inh: inactive; GRIN3A LBD mod: inactive; ATG4B conf: 57; PLA2 ctr: inactive

Results for S=C(NCc1ccc2[nH]c3c(c2c1)CCCC3)Nc1ccccc1 ?
SENP1 FRET inh: inactive; UCH37 DUB inh: inactive; ATG4B inh: inactive; NadD inh: inactive; GRIN3A LBD mod: inactive

How did Cc1cccc(C)c1-n1cccc1/C=C1/C(=N)N2C(=NC1=O)SN=C2S(C)(=O)=O do in these assays?
SENP1 FRET inh: inactive; UCH37 DUB inh: inactive; ATG4B inh: 89; NadD inh: inactive; GRIN3A LBD mod: inactive; PLA2 ctr: 90

How did CC(CCC1CC(C)OC1=O)=NNC(N)=S (configuration not stated) do in these assays?
UCH37 DUB inh: inactive

How did COC(=O)c1c(NC(=O)COC(=O)[C@@H](NS(=O)(=O)c2cccc(Cl)c2)C(C)C)sc2c1CCC2 do in these assays?
SENP1 FRET inh: inactive; UCH37 DUB inh: inactive; ATG4B inh: inactive; NadD inh: inactive; GRIN3A LBD mod: inactive

What do the screens show for `CC(CC(=O)Nc1ccc2c(c1)OCCO2)=NNC(=O)COc1ccc(Cl)c(C)c1`?
UCH37 DUB inh: inactive

How did Cc1sc2nc(C3CC3)nc(N3CCN(C(=O)c4ccc(F)cc4)CC3)c2c1C do in these assays?
SENP1 FRET inh: inactive; UCH37 DUB inh: inactive; ATG4B inh: 62; NadD inh: inactive; GRIN3A LBD mod: inactive; PLA2 ctr: 78

What do the screens show for `Oc1c(Br)cc(Br)cc1C=Nn1c(-c2ccccc2)n[nH]c1=S`?
UCH37 DUB inh: inactive
